Data reported in ChEMBL document CHEMBL4732237, “Discovery of 4-alkoxy-2-aryl-6,7-dimethoxyquinolines as a new class of topoisomerase I inhibitors endowed with potent in vitro anticancer activity” (2021).

Each molecule was assayed on MDA-MB-435 (assay: Growth inhibition of human MDA-MB-435 cells at 10 uM incubated for 48 hrs by sulforhodamine B assay relative to control). Conditions: read-out: GI.
Type: functional
In short: (§1)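 NCI-60 single-dose screen. Cells were grown in RPMI 1640 with 5% FBS and 2 mM L-glutamine and plated 24 h before drug addition. Compound was added at one concentration in DMSO-derived medium and incubated for 48 h at 37 °C in 5% CO2. Read-out was SRB protein stain at 515 nm. Result is percent growth versus the no-drug control and the time-zero cell count; values below 0 indicate lethality.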

Row | Structure (SMILES) | inhibition of growth at 10 µM [%]
1 | COc1cc2nc(-c3ccc(Cl)cc3)cc(OCCCN3CCCCC3)c2cc1OC | 62

These molecules were tested on SK-MEL-2 (assay: Growth inhibition of human SK-MEL-2 cells at 10 uM incubated for 48 hrs by sulforhodamine B assay relative to control). Conditions: read-out: GI.
Type: functional
In short: (§2)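 NCI one-dose screen. Cells grown in RPMI 1640 with 5% FBS and 2 mM L-glutamine, plated and incubated 24 h at 37 °C, 5% CO2. DMSO-dissolved drug added, then 48 h further incubation. Adherent cells fixed with cold TCA, suspension cells fixed after settling. Stained with 0.4% SRB, absorbance read at 515 nm. Reported as percent growth relative to no-drug control and time-zero cell number.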

Row | Structure (SMILES) | inhibition of growth at 10 µM [%]
2 | COc1cc2nc(-c3ccc(Cl)cc3)cc(OCCCN3CCCCC3)c2cc1OC | 62

Each molecule was assayed on SK-MEL-28 (assay: Growth inhibition of human SK-MEL-28 cells at 10 uM incubated for 48 hrs by sulforhodamine B assay relative to control). Conditions: read-out: GI.
Type: functional
In short: as §2

Row | Structure (SMILES) | inhibition of growth at 10 µM [%]
3 | COc1cc2nc(-c3ccc(Cl)cc3)cc(OCCCN3CCCCC3)c2cc1OC | 62

The molecules below were run on SK-MEL-5 (assay: Growth inhibition of human SK-MEL-5 cells at 10 uM incubated for 48 hrs by sulforhodamine B assay relative to control). Conditions: read-out: GI.
Type: functional
In short: as §2

Row | Structure (SMILES) | inhibition of growth at 10 µM [%]
4 | COc1cc2nc(-c3ccc(Cl)cc3)cc(OCCCN3CCCCC3)c2cc1OC | 62

These molecules were tested on UACC-257 (assay: Growth inhibition of human UACC-257 cells at 10 uM incubated for 48 hrs by sulforhodamine B assay relative to control). Conditions: read-out: GI.
Type: functional
In short: (§3)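 NCI one-dose screen across a 59-line panel. Cells were grown in RPMI 1640 with 5% FBS and 2 mM L-glutamine, plated and pre-incubated 24 h, then exposed to drug for 48 h at 37 °C, 5% CO2. Adherent cells were fixed with cold TCA (10% final), stained with 0.4% SRB in 1% acetic acid and read at 515 nm. Result is percent growth relative to no-drug control and time-zero cell count.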

Row | Structure (SMILES) | inhibition of growth at 10 µM [%]
5 | COc1cc2nc(-c3ccc(Cl)cc3)cc(OCCCN3CCCCC3)c2cc1OC | 62

What follows are molecules tested on UACC-62 (assay: Growth inhibition of human UACC-62 cells at 10 uM incubated for 48 hrs by sulforhodamine B assay relative to control). Conditions: read-out: GI.
Type: functional
In short: as §3

Row | Structure (SMILES) | inhibition of growth at 10 µM [%]
6 | COc1cc2nc(-c3ccc(Cl)cc3)cc(OCCCN3CCCCC3)c2cc1OC | 62

What follows are molecules tested on OVCAR-3 (assay: Growth inhibition of human OVCAR-3 cells at 10 uM incubated for 48 hrs by sulforhodamine B assay relative to control). Conditions: read-out: GI.
Type: functional
In short: as §2

Row | Structure (SMILES) | inhibition of growth at 10 µM [%]
7 | COc1cc2nc(-c3ccc(Cl)cc3)cc(OCCCN3CCCCC3)c2cc1OC | 62

What follows are molecules tested on OVCAR-4 (assay: Growth inhibition of human OVCAR-4 cells at 10 uM incubated for 48 hrs by sulforhodamine B assay relative to control). Conditions: read-out: GI.
Type: functional
In short: as §2

Row | Structure (SMILES) | inhibition of growth at 10 µM [%]
8 | COc1cc2nc(-c3ccc(Cl)cc3)cc(OCCCN3CCCCC3)c2cc1OC | 62

These molecules were tested on OVCAR-5 (assay: Growth inhibition of human OVCAR-5 cells at 10 uM incubated for 48 hrs by sulforhodamine B assay relative to control). Conditions: read-out: GI.
Type: functional
In short: as §2

Row | Structure (SMILES) | inhibition of growth at 10 µM [%]
9 | COc1cc2nc(-c3ccc(Cl)cc3)cc(OCCCN3CCCCC3)c2cc1OC | 62

The molecules below were run on OVCAR-8 (assay: Growth inhibition of human OVCAR-8 cells at 10 uM incubated for 48 hrs by sulforhodamine B assay relative to control). Conditions: read-out: GI.
Type: functional
In short: as §2

Row | Structure (SMILES) | inhibition of growth at 10 µM [%]
10 | COc1cc2nc(-c3ccc(Cl)cc3)cc(OCCCN3CCCCC3)c2cc1OC | 62

These molecules were tested on NCI/ADR-RES (assay: Growth inhibition of human NCI/ADR-RES cells at 10 uM incubated for 48 hrs by sulforhodamine B assay relative to control). Conditions: read-out: GI.
Type: functional
In short: as §2

Row | Structure (SMILES) | inhibition of growth at 10 µM [%]
11 | COc1cc2nc(-c3ccc(Cl)cc3)cc(OCCCN3CCCCC3)c2cc1OC | 62

These molecules were tested on SN12C (assay: Growth inhibition of human SN12C cells at 10 uM incubated for 48 hrs by sulforhodamine B assay relative to control). Conditions: read-out: GI.
Type: functional
In short: as §2

Row | Structure (SMILES) | inhibition of growth at 10 µM [%]
12 | COc1cc2nc(-c3ccc(Cl)cc3)cc(OCCCN3CCCCC3)c2cc1OC | 62

What follows are molecules tested on TK-10 (assay: Growth inhibition of human TK-10 cells at 10 uM incubated for 48 hrs by sulforhodamine B assay relative to control). Conditions: read-out: GI.
Type: functional
In short: as §3

Row | Structure (SMILES) | inhibition of growth at 10 µM [%]
13 | COc1cc2nc(-c3ccc(Cl)cc3)cc(OCCCN3CCCCC3)c2cc1OC | 62

These molecules were tested on PC-3 (assay: Growth inhibition of human PC-3 cells at 10 uM incubated for 48 hrs by sulforhodamine B assay relative to control). Conditions: read-out: GI.
Type: functional
In short: as §2

Row | Structure (SMILES) | inhibition of growth at 10 µM [%]
14 | COc1cc2nc(-c3ccc(Cl)cc3)cc(OCCCN3CCCCC3)c2cc1OC | 62

Each molecule was assayed on Hs-578T (assay: Growth inhibition of human HS-578T cells at 10 uM incubated for 48 hrs by sulforhodamine B assay relative to control). Conditions: read-out: GI.
Type: functional
In short: as §1

Row | Structure (SMILES) | inhibition of growth at 10 µM [%]
15 | COc1cc2nc(-c3ccc(Cl)cc3)cc(OCCCN3CCCCC3)c2cc1OC | 62

Each molecule was assayed on BT-549 (assay: Growth inhibition of human BT-549 cells at 10 uM incubated for 48 hrs by sulforhodamine B assay relative to control). Conditions: read-out: GI.
Type: functional
In short: as §1

Row | Structure (SMILES) | inhibition of growth at 10 µM [%]
16 | COc1cc2nc(-c3ccc(Cl)cc3)cc(OCCCN3CCCCC3)c2cc1OC | 62

The molecules below were run on T47D (assay: Growth inhibition of human T47D cells at 10 uM incubated for 48 hrs by sulforhodamine B assay relative to control). Conditions: read-out: GI.
Type: functional
In short: as §3

Row | Structure (SMILES) | inhibition of growth at 10 µM [%]
17 | COc1cc2nc(-c3ccc(Cl)cc3)cc(OCCCN3CCCCC3)c2cc1OC | 62

What follows are molecules tested on MDA-MB-468 (assay: Growth inhibition of human MDA-MB-468 cells at 10 uM incubated for 48 hrs by sulforhodamine B assay relative to control). Conditions: read-out: GI.
Type: functional
In short: as §1

Row | Structure (SMILES) | inhibition of growth at 10 µM [%]
18 | COc1cc2nc(-c3ccc(Cl)cc3)cc(OCCCN3CCCCC3)c2cc1OC | 62
